According to ChEMBL document CHEMBL4308899, “Design, synthesis and QSAR study of 2'-hydroxy-4'-alkoxy chalcone derivatives that exert cytotoxic activity by the mitochondrial apoptotic pathway” (Bioorg Med Chem, 2019):
Activity calls are given as the source filed them. No cut-off for these calls is given here.

Legend:
PC-3 [1] = experiment: Induction of apoptosis in human PC3 cells assessed as plasma membrane blebbing at IC50 after 48 hrs by acridine orange/ethidium bromide staining-based epifluorescence microscopic analysis; assay type: functional, cell-based
[2] = Antiproliferative activity against human HF6 cells after 48 hrs by CellTiter 96 AQueous one solution cell proliferation assay; assay type: functional, cell-based
PC-3 [3] = experiment: Antiproliferative activity against human PC3 cells after 48 hrs by CellTiter 96 AQueous one solution cell proliferation assay; assay type: functional, cell-based; details: PC-3, 48 h
Summary of the method: (§1)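 Cells plated at 8000/well; test agents dissolved in DMSO and tested at 80, 8, 0.8, 0.08 and 0.008 μg/mL for 48 h at 37°C, 5% CO2. PC3 and CaSki were grown in RPMI-1640, MCF7 in Eagle's MEM, with 10% FBS and 2 mM glutamine. Podophyllotoxin served as positive control. Viability read by MTS-type reagent absorbance at 450 nm. Triplicates in three independent experiments; IC50 by regression.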

PC-3 [4] = experiment: Cell cycle arrest in human PC3 cells assessed as accumulation at G2/M phase at 11.81 uM after 48 hrs by RNAse/propidium iodide staining-based flow cytometric analysis (reference value: 24.9%); assay type: functional
MCF7 = experiment: Antiproliferative activity against human MCF7 cells after 48 hrs by CellTiter 96 AQueous one solution cell proliferation assay; assay type: functional, cell-based; details: MCF7, 48 h; summary of the method: as §1
PC-3 [5] = experiment: Induction of apoptosis in human PC3 cells assessed as upregulation of Bax mRNA expression after 48 hrs by RT-PCR analysis; assay type: functional, cell-based
Summary of the method: (§2)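 PC3 cells (1.25×10^5) were treated 48 h, then RNA was isolated. Bcl-2 and Bax mRNA were measured by RT-PCR with GAPDH as internal control.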

PC-3 [6] = experiment: Cell cycle arrest in human PC3 cells assessed as accumulation at S phase at 11.81 uM after 48 hrs by RNAse/propidium iodide staining-based flow cytometric analysis (reference value: 19.7%); assay type: functional
PC-3 [7] = experiment: Induction of apoptosis in human PC3 cells assessed as down regulation of Bcl2 mRNA expression after 48 hrs by RT-PCR analysis; assay type: functional, cell-based; summary of the method: as §2
BJ = experiment: Cytotoxicity against human BJ cells after 48 hrs by CellTiter 96 AQueous one solution cell proliferation assay; assay type: cell-based
PC-3 [8] = experiment: Induction of apoptosis in human PC3 cells assessed as chromatin condensation at IC50 after 48 hrs by acridine orange/ethidium bromide staining-based epifluorescence microscopic analysis; assay type: functional, cell-based
PC-3 [9] = experiment: Cell cycle arrest in human PC3 cells assessed as accumulation at G1 phase at 11.81 uM after 48 hrs by RNAse/propidium iodide staining-based flow cytometric analysis (reference value: 55.6%); assay type: functional
PC-3 [10] = experiment: Induction of apoptosis in human PC3 cells assessed as increase in caspase 3/7 activity by Caspase 3/7-Glo luminescence assay; assay type: functional, cell-based
Summary of the method: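 PC3 cells (8000) were treated, and caspase-3/7 activity was then read by Caspase-Glo 3/7 luminescence. Results are relative luminescence units versus untreated control; paclitaxel was included as a comparator.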

PC-3 [11] = experiment: Cell cycle arrest in human PC3 cells assessed as accumulation at sub-G1 phase at 11.81 uM after 48 hrs by RNAse/propidium iodide staining-based flow cytometric analysis (reference value: 0.00%); assay type: functional
PC-3 [12] = experiment: Induction of apoptosis in human PC3 cells assessed as formation of apoptotic bodies at IC50 after 48 hrs by acridine orange/ethidium bromide staining-based epifluorescence microscopic analysis; assay type: functional, cell-based
Ca-Ski = experiment: Antiproliferative activity against human CaSki cells after 48 hrs by CellTiter 96 AQueous one solution cell proliferation assay; assay type: functional, cell-based; summary of the method: as §1
PC-3 [13] = experiment: Induction of apoptosis in human PC3 cells assessed as formation of apoptotic bodies at 0.005 uM after 48 hrs by acridine orange/ethidium bromide staining-based epifluorescence microscopic analysis; assay type: functional, cell-based
Summary of the method: (§3)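 PC3 cells, 25000 per well in 24-well plates, treated 48 h; H2O2 30 min served as apoptosis control, boiling at 95°C for 10 sec as necrosis control. Cells then exposed to acridine orange/ethidium bromide (100 μg/mL each) and examined by fluorescence microscopy. Scored by nuclear morphology: chromatin condensation, orange condensed chromatin (late apoptosis), apoptotic bodies.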

PC-3 [14] = experiment: Induction of apoptosis in human PC3 cells assessed as chromatin condensation at 0.005 uM after 48 hrs by acridine orange/ethidium bromide staining-based epifluorescence microscopic analysis; assay type: functional, cell-based; summary of the method: as §3
PC-3 [15] = experiment: Cell cycle arrest in human PC3 cells assessed as accumulation at G1 phase at 0.12 uM after 48 hrs by RNAse/propidium iodide staining-based flow cytometric analysis (reference value: 55.6%); assay type: functional
PC-3 [16] = experiment: Induction of apoptosis in human PC3 cells assessed as plasma membrane blebbing at 0.005 uM after 48 hrs by acridine orange/ethidium bromide staining-based epifluorescence microscopic analysis; assay type: functional, cell-based; summary of the method: as §3
PC-3 [17] = experiment: Cell cycle arrest in human PC3 cells assessed as accumulation at sub-G1 phase at 0.12 uM after 48 hrs by RNAse/propidium iodide staining-based flow cytometric analysis (reference value: 0.00%); assay type: functional
PC-3 [18] = experiment: Cell cycle arrest in human PC3 cells assessed as accumulation at S phase at 0.12 uM after 48 hrs by RNAse/propidium iodide staining-based flow cytometric analysis (reference value: 19.7%); assay type: functional
PC-3 [19] = experiment: Cell cycle arrest in human PC3 cells assessed as accumulation at G2/M phase at 0.12 uM after 48 hrs by RNAse/propidium iodide staining-based flow cytometric analysis (reference value: 24.9%); assay type: functional
PC-3 [20] = experiment: Cell cycle arrest in human PC3 cells assessed as accumulation at G1 phase at 13.75 uM after 48 hrs by RNAse/propidium iodide staining-based flow cytometric analysis (reference value: 55.6%); assay type: functional
PC-3 [21] = experiment: Cell cycle arrest in human PC3 cells assessed as accumulation at sub-G1 phase at 13.75 uM after 48 hrs by RNAse/propidium iodide staining-based flow cytometric analysis (reference value: 0.00%); assay type: functional
PC-3 [22] = experiment: Cell cycle arrest in human PC3 cells assessed as accumulation at G2/M phase at 13.75 uM after 48 hrs by RNAse/propidium iodide staining-based flow cytometric analysis (reference value: 24.9%); assay type: functional
PC-3 [23] = experiment: Cell cycle arrest in human PC3 cells assessed as accumulation at S phase at 13.75 uM after 48 hrs by RNAse/propidium iodide staining-based flow cytometric analysis (reference value: 19.7%); assay type: functional
PC-3 [24] = experiment: Antiproliferative activity against human PC3 cells after 72 hrs by CyQuant dye-based assay; assay type: functional, cell-based; details: PC-3, 72 h
PC-3 [25] = experiment: Cell cycle arrest in human PC3 cells assessed as accumulation at S phase at 8.2 uM after 48 hrs by RNAse/propidium iodide staining-based flow cytometric analysis (reference value: 19.7%); assay type: functional
PC-3 [26] = experiment: Cell cycle arrest in human PC3 cells assessed as accumulation at sub-G1 phase at 8.2 uM after 48 hrs by RNAse/propidium iodide staining-based flow cytometric analysis (reference value: 0.00%); assay type: functional
PC-3 [27] = experiment: Cell cycle arrest in human PC3 cells assessed as accumulation at G2/M phase at 8.2 uM after 48 hrs by RNAse/propidium iodide staining-based flow cytometric analysis (reference value: 24.9%); assay type: functional
PC-3 [28] = experiment: Cell cycle arrest in human PC3 cells assessed as accumulation at G1 phase at 8.2 uM after 48 hrs by RNAse/propidium iodide staining-based flow cytometric analysis (reference value: 55.6%); assay type: functional

Q: With `COc1ccc(C(=O)/C=C/c2ccccc2)c(O)c1` as the compound, how does the Activity (PC-3 [1]) read?
A: Active

Q: What about the IC50 [2] of the same compound?
A: > 50 µM

Q: And the IC50 (PC-3 [3])?
A: 11.8 µM

Q: And the Activity (PC-3 [4])?
A: 27.1%

Q: What about the IC50 (MCF7) of the same compound?
A: > 50 µM

Q: What about the Activity (PC-3 [5]) of the same compound?
A: Active

Q: What about the Activity (PC-3 [6]) of the same compound?
A: 16%

Q: What about the Activity (PC-3 [7]) of the same compound?
A: Active

Q: What about the IC50 (BJ) of the same compound?
A: 239 µM

Q: And the Activity (PC-3 [8])?
A: Active

Q: What about the Activity (PC-3 [9]) of the same compound?
A: 46.8%

Q: What about the Activity (PC-3 [10]) of the same compound?
A: Active

Q: And the Activity (PC-3 [11])?
A: 13.6%

Q: What about the Activity (PC-3 [12]) of the same compound?
A: Active

Q: Which IC50 [2] does the source give for `CC(=O)Oc1ccc(C(=O)/C=C/c2ccccc2)c(O)c1` here?
A: > 50 µM

Q: What about the IC50 (PC-3 [3]) of the same compound?
A: 10 µM

Q: And the IC50 (Ca-Ski)?
A: > 50 µM

Q: And the IC50 (MCF7)?
A: > 50 µM

Q: What about the IC50 (BJ) of the same compound?
A: 21.3 µM

Q: Which Activity (PC-3 [13]) does the source give for `COc1cc([C@@H]2c3cc4c(cc3[C@H](O)[C@H]3COC(=O)[C@H]23)OCO4)cc(OC)c1OC` [PODOFILOX] here?
A: Active

Q: And the IC50 [2]?
A: 0.0369 µM

Q: And the Activity (PC-3 [14])?
A: Active

Q: And the IC50 (PC-3 [3])?
A: 0.12 µM

Q: What about the IC50 (Ca-Ski) of the same compound?
A: 0.3 µM

Q: What about the IC50 (MCF7) of the same compound?
A: 0.28 µM

Q: And the Activity (PC-3 [15])?
A: 8.31%

Q: What about the IC50 (BJ) of the same compound?
A: 5 µM

Q: What about the Activity (PC-3 [16]) of the same compound?
A: Active

Q: And the Activity (PC-3 [17])?
A: 35.6%

Q: What about the Activity (PC-3 [18]) of the same compound?
A: 9.82%

Q: And the Activity (PC-3 [19])?
A: 47%

Q: Which results are given for `O=C(/C=C/c1ccccc1)c1ccc(OCc2ccccc2)cc1O`?
A: IC50 (PC-3 [3]): 34.7 µM; IC50 (Ca-Ski): > 50 µM; IC50 (MCF7): > 50 µM

Q: Which Activity (PC-3 [1]) does the source give for `O=C(/C=C/c1ccccc1)c1ccc(O)cc1O` [2',4'-DIHYDROXYCHALCONE] here?
A: Active

Q: What about the IC50 (PC-3 [3]) of the same compound?
A: 13.8 µM

Q: And the Activity (PC-3 [20])?
A: 32.2%

Q: What about the IC50 (MCF7) of the same compound?
A: > 50 µM

Q: And the Activity (PC-3 [5])?
A: Active

Q: What about the Activity (PC-3 [21]) of the same compound?
A: 16.3%

Q: And the Activity (PC-3 [22])?
A: 40.8%

Q: And the Activity (PC-3 [23])?
A: 10.7%

Q: What about the Activity (PC-3 [7]) of the same compound?
A: Active

Q: And the IC50 (BJ)?
A: 262 µM

Q: What about the Activity (PC-3 [8]) of the same compound?
A: Active

Q: And the Activity (PC-3 [10])?
A: Active

Q: What about the Activity (PC-3 [12]) of the same compound?
A: Active

Q: Which results are given for `COc1ccc(C(=O)/C=C/c2ccccc2)c(O)c1Br`?
A: IC50 [2]: > 50 µM; IC50 (PC-3 [3]): 47.8 µM; IC50 (Ca-Ski): > 50 µM; IC50 (MCF7): > 50 µM

Q: With `COc1ccc(C(=O)CCc2ccccc2)c(O)c1` as the compound, how does the IC50 [2] read?
A: > 50 µM

Q: And the IC50 (PC-3 [3])?
A: > 50 µM

Q: What about the IC50 (Ca-Ski) of the same compound?
A: > 50 µM

Q: And the IC50 (MCF7)?
A: > 50 µM

Q: With `O=C(/C=C/c1ccccc1O)c1ccccc1O` as the compound, how does the IC50 (PC-3 [24]) read?
A: 10.3 µM

Q: What does the source list for `COc1cc(O)c(C(=O)/C=C/c2ccccc2)cc1Br`?
A: IC50 [2]: 38.9 µM; IC50 (PC-3 [3]): > 50 µM; IC50 (Ca-Ski): > 50 µM; IC50 (MCF7): > 50 µM

Q: With `CCOc1ccc(C(=O)/C=C/c2ccccc2)c(O)c1` as the compound, how does the Activity (PC-3 [1]) read?
A: Active

Q: And the Activity (PC-3 [25])?
A: 7.69%

Q: And the IC50 (PC-3 [3])?
A: 8.2 µM

Q: And the IC50 (MCF7)?
A: > 50 µM

Q: What about the Activity (PC-3 [26]) of the same compound?
A: 17.9%

Q: And the Activity (PC-3 [5])?
A: Active

Q: What about the Activity (PC-3 [27]) of the same compound?
A: 50.1%

Q: What about the Activity (PC-3 [7]) of the same compound?
A: Active

Q: And the Activity (PC-3 [28])?
A: 24.3%

Q: What about the IC50 (BJ) of the same compound?
A: 208 µM

Q: And the Activity (PC-3 [8])?
A: Active

Q: What about the Activity (PC-3 [10]) of the same compound?
A: Active

Q: What about the Activity (PC-3 [12]) of the same compound?
A: Active

Q: Which results are given for `COc1ccc(C(=O)/C=C/c2ccccc2)c(O)c1I`?
A: IC50 [2]: > 50 µM; IC50 (PC-3 [3]): 34 µM; IC50 (Ca-Ski): > 50 µM; IC50 (MCF7): > 50 µM

Q: For `COc1cc(O)c(C(=O)/C=C/c2ccccc2)cc1I`, which IC50 [2] is on record?
A: > 50 µM

Q: What about the IC50 (PC-3 [3]) of the same compound?
A: > 50 µM

Q: What about the IC50 (Ca-Ski) of the same compound?
A: > 50 µM

Q: What about the IC50 (MCF7) of the same compound?
A: > 50 µM

Q: For `CCCOc1ccc(C(=O)/C=C/c2ccccc2)c(O)c1`, which IC50 (PC-3 [3]) is on record?
A: 8.08 µM

Q: What about the IC50 (Ca-Ski) of the same compound?
A: > 50 µM

Q: What about the IC50 (MCF7) of the same compound?
A: > 50 µM

Q: What about the IC50 (BJ) of the same compound?
A: 16 µM
